A short description of assay [1]: (§1) Inhibition of human plasma alpha-thrombin assessed as spectrozyme TH hydrolysis preincubated for 10 mins by spectrophotometric analysis. Type of assay: cell-free. The essentials:
(§2)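 Human plasma α-thrombin (5 nM final) with inhibitor (1−900 μM final) in 20 mM Tris-HCl pH 7.4, 100 mM NaCl, 2.5 mM CaCl2, 0.1% PEG8000, PEG20000-coated cuvettes, 10 min. Spectrozyme TH then added (30 μM final). Initial rate from A405 increase. Residual activity fitted by logistic equation with floating Hill slope, Y0, YM to give IC50.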

Assay [2] has as its target Coagulation factor X (Homo sapiens) (UniProt P00742). In words: Inhibition of human factor 10a at 365 uM.
For assay [3], the species on record is Homo sapiens. In words: Inhibition of human plasma alpha-thrombin assessed as spectrozyme TH hydrolysis at 1 to 900 uM preincubated for 10 mins by spectrophotometric analysis relative to control. In kind it is cell-free. The essentials:
as §2

For assay [4], the species on record is Homo sapiens. Described as §1. Type of assay: cell-free. The essentials: as §2
Another assay has as its target Prothrombin (Homo sapiens, UniProt P00734). In words: Binding affinity to thrombin exosite-2 (unknown origin).
The species entered for assay [5] is Homo sapiens. In words: Binding affinity to human plasma alpha-thrombin exosite-2 using spectrozyme TH as substrate after overnight incubation at 25 degC by spectrophotometric analysis. Type of assay: cell-free.

Calls of active or inactive are those of the source. The rule behind the calls is not given here. Where a SMILES comes first, the peptide text is derived from it. [ ]: non-standard residue; d: D form. pY = N[C@@H](Cc1ccc(OP(=O)(O)O)cc1)C(=O)O Bounds are passed on as bounds.

Coagulation factor X (Homo sapiens), sequence (P00742 41-179 limits assumed): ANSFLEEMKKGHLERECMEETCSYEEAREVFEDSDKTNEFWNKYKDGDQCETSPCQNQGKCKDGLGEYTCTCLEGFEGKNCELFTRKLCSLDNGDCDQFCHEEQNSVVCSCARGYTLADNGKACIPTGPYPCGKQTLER
Coagulation factor X (Homo sapiens), sequence (P00742 235-488 limits assumed): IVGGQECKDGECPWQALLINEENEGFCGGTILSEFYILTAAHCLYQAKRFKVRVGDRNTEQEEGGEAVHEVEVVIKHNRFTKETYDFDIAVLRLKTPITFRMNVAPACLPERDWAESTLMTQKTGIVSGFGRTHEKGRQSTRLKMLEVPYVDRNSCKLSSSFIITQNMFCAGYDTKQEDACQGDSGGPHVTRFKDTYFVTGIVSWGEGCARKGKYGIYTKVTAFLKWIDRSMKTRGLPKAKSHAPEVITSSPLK

`CCOC(=O)c1c(COc2cc3c(C(=O)OCC)c(COc4cc5c(C(=O)O)c(C)oc5cc4OC)oc3cc2OC)oc2cc(OC)c(O)cc12`: in assay [1] (read-out: IC50), the IC50 is greater than 500 µM. Further, in assay [2], the inhibition result was “inactive”.

With `CCOC(=O)c1c(C)oc2cc(OC)c(OCc3oc4cc(OC)c(OCc5oc6cc(OC(C)C)c(OS(=O)(=O)O)cc6c5C(=O)OCC)cc4c3C(=O)OCC)cc12`, the IC50 in assay [1] (read-out: IC50) was 99 µM; in assay [1] (read-out: pIC50 (converted)) it was 100 µM. Besides, in assay [2], the inhibition result is “inactive”. In addition, the Efficacy in the assay listed under Homo sapiens [3] was 26%.

Consider `CCOC(=O)c1c(C)oc2cc(OC)c(OCc3oc4cc(OC)c(OCc5oc6cc(OS(=O)(=O)O)c(OC)cc6c5C(=O)OCC)cc4c3C(=O)OCC)cc12`, for which the values for the IC50 in assay [1] (read-out: IC50) and in assay [1] (read-out: pIC50 (converted)) were 154 µM and 155 µM, respectively. Also, the Efficacy in the assay filed under Homo sapiens [3] came to 91%.

Consider `CCOC(=O)c1c(C)oc2cc(OC)c(OCc3oc4cc(OC)c(OCc5oc6cc(OCC)c(OS(=O)(=O)O)cc6c5C(=O)OCC)cc4c3C(=O)OCC)cc12`, for which the IC50 in assay [1] (read-out: IC50) is 5.8 µM; in assay [1] (read-out: pIC50 (converted)), 5.89 µM. The inhibition result in assay [2] was “inactive”. Further, the Efficacy in the assay filed under Homo sapiens [3] was determined as 43%.

On to `CCOC(=O)c1c(C)oc2cc(OC)c(OCc3oc4cc(OC)c(OCc5oc6cc(OC)c(OS(=O)(=O)O)cc6c5C(=O)OC(C)(C)C)cc4c3C(=O)OCC)cc12`, for which the figures for the IC50 in assay [1] (read-out: IC50) and in assay [1] (read-out: pIC50 (converted)) were 165 µM and 166 µM, respectively. For the same compound, in assay [2], the inhibition entry was “inactive”. Moreover, the Efficacy in the assay filed under Homo sapiens [3] was 94%.

In the case of `N=C(N)NCCC[C@H](NC(=O)[C@@H]1CCCN1C(=O)[C@H](N)Cc1ccccc1)C(=O)CCl`, in the assay filed under Homo sapiens [4], the inhibition entry was “Active”.

`CCOC(=O)c1c(C)oc2cc(OC)c(OCc3oc4cc(OC)c(OCc5oc6cc(OC)c(OS(=O)(=O)O)cc6c5C(=O)OCCOC)cc4c3C(=O)OCC)cc12`: the IC50 in assay [1] (read-out: IC50) is greater than 500 µM. Further, in assay [2], the inhibition entry is “inactive”.

On to `CCOC(=O)c1c(C)oc2cc(OC)c(OCc3oc4cc(OC)c(OCc5oc6cc(OC)c(OCc7oc8cc(OC)c(OS(=O)(=O)O)cc8c7C(=O)OCC)cc6c5C(=O)OCC)cc4c3C(=O)OCC)cc12`, for which the IC50 in assay [1] (read-out: IC50) and in assay [1] (read-out: pIC50 (converted)) was 158 µM throughout.

Consider `CC(C)C[C@H](NC(=O)[C@H](CC(=O)O)NC(=O)[C@H](CC(=O)O)NC(=O)[C@H](CCC(=O)O)NC(=O)[C@@H]1CCCN1C(=O)[C@H](Cc1ccc(OP(=O)(O)O)cc1)NC(=O)[C@H](CC(C)C)NC(=O)[C@H](CO)NC(=O)[C@H](CC(=O)O)NC(=O)[C@H](Cc1ccc(OP(=O)(O)O)cc1)NC(=O)[C@H](CCC(=O)O)NC(=O)[C@@H](NC(=O)[C@H](CCC(=O)O)NC(=O)[C@H](C)NC(=O)[C@@H]1CCCN1C(=O)[C@H](Cc1cnc[nH]1)NC(=O)[C@H](CCC(=O)O)NC(=O)[C@@H]1CCCN1C(=O)[C@H](CCCNC(=N)N)NC(=O)[C@@H](N)C(C)C)[C@@H](C)O)C(=O)O` (H-VRPEHPAETE[pY]DSL[pY]PEDDL-OH), for which the K at Prothrombin was 0.6 µM.

For `C=CCOC(=O)c1c(C)oc2cc(OC)c(OCc3oc4cc(OC)c(OCc5oc6cc(OC)c(OS(=O)(=O)O)cc6c5C(=O)OCC)cc4c3C(=O)OCC)cc12`, the IC50 in assay [1] (read-out: IC50) was 31 µM; in assay [1] (read-out: pIC50 (converted)), 30.9 µM. Besides, in the assay listed under Homo sapiens [3], the Efficacy came to 53%.

Regarding `O=C(O)C1=C[C@H](O)[C@@H](OS(=O)(=O)O)[C@H](O[C@H]2[C@H](O)[C@@H](NS(=O)(=O)O)[C@@H](O[C@H]3[C@H](O)[C@@H](OS(=O)(=O)O)[C@H](O[C@H]4[C@H](O)[C@@H](NS(=O)(=O)O)[C@@H](O[C@H]5[C@H](O)[C@@H](OS(=O)(=O)O)[C@H](O[C@H]6[C@H](O)[C@@H](NS(=O)(=O)O)[C@@H](O[C@H]7[C@H](O)[C@@H](OS(=O)(=O)O)[C@H](O[C@H]8[C@H](O)[C@@H](NS(=O)(=O)O)[C@@H](O)O[C@@H]8COS(=O)(=O)O)O[C@H]7COS(=O)(=O)O)O[C@@H]6COS(=O)(=O)O)O[C@H]5COS(=O)(=O)O)O[C@@H]4COS(=O)(=O)O)O[C@H]3COS(=O)(=O)O)O[C@@H]2COS(=O)(=O)O)O1`, the K in the assay filed under Homo sapiens [5] stood at 2.7 µM.

For the compound `CCOC(=O)c1c(COc2cc3c(C(=O)O)c(C)oc3cc2OC)oc2cc(OC)c(OCc3oc4cc(OC)c(OS(=O)(=O)O)cc4c3C(=O)OCC)cc12`, the IC50 in assay [1] (read-out: IC50) is 66 µM; in assay [1] (read-out: pIC50 (converted)), 66.1 µM. The inhibition result in assay [2] was “inactive”. For the same compound, the Efficacy in the assay listed under Homo sapiens [3] came out at 49%.

Take `CCOC(=O)c1c(C)oc2cc(OC)c(OCc3oc4cc(OC)c(OCc5oc6cc(OC)c(OS(=O)(=O)O)cc6c5C(=O)OC)cc4c3C(=O)OCC)cc12`: the IC50 in assay [1] (read-out: IC50) was 2 µM; in assay [1] (read-out: pIC50 (converted)), 2.04 µM. For the same compound, the inhibition entry in assay [2] is “inactive”. In the assay filed under Homo sapiens [3], the Efficacy was determined as 39%.

Regarding `CCOC(=O)c1c(C)oc2cc(OC)c(OCc3oc4cc(OC)c(OCc5oc6cc(OC)c(OCc7oc8cc(OC)c(OS(=O)(=O)C(C)(C)C)cc8c7C(=O)OCC)cc6c5C(=O)OCC)cc4c3C(=O)OCC)cc12`, in assay [2], the inhibition result was “inactive”.
